Experimental data from different studies.
Compare with care: the assays were run in different laboratories.
ABL1 F317L non-phosphorylated: Tyrosine-protein kinase ABL1, non-phosphorylated (ABL1, Homo sapiens, UniProt P00519, F317L)
ABL1 E255K phosphorylated: Tyrosine-protein kinase ABL1, phosphorylated (ABL1, Homo sapiens, UniProt P00519, E255K)
ABL1 Y253F phosphorylated: Tyrosine-protein kinase ABL1, phosphorylated (ABL1, Homo sapiens, UniProt P00519, Y253F)
ABL1 T315I non-phosphorylated: Tyrosine-protein kinase ABL1, non-phosphorylated (ABL1, Homo sapiens, UniProt P00519, T315I)
ABL1 phosphorylated: Tyrosine-protein kinase ABL1, phosphorylated (ABL1, Homo sapiens, UniProt P00519)

`Cc1nccc(COC(=O)N2C[C@@H]3[C@@H](CNC(=O)c4ccc5[nH]nnc5c4)[C@@H]3C2)n1` has a remaining binding of 93% (Tyrosine-protein kinase ABL1, phosphorylated (ABL1, Homo sapiens, UniProt P00519, Q252H); cell-free assay; competition with immobilised ligand; 1 µM).
With `CCN1CCN(Cc2ccc(C(=O)Nc3ccc(C)c(Oc4ccc5c(c4)CC(=O)N5)c3)cc2C(F)(F)F)CC1` the remaining binding was 0.35% (Tyrosine-protein kinase ABL1, non-phosphorylated (ABL1, Homo sapiens, UniProt P00519, H396P); binding; competition with immobilised ligand; 1 µM).
With `O=C(N[C@H]1CCCCC/C=C\C2C[C@@]2(C(=O)O)NC(=O)[C@@H]2C[C@@H](Oc3ccncc3)CN2C1=O)OC1CCCC1` (some centres unmarked) the remaining binding was 89% (Tyrosine-protein kinase ABL1, phosphorylated (ABL1, Homo sapiens, UniProt P00519, M351T); binding; competition with immobilised ligand; 1 µM).
The remaining binding of `CNC(=O)[C@@H]1CC[C@@H](n2c(-c3ccc4cnccc4c3)nc3ccc(C(=O)NCc4cccc(C(N)=O)c4)cc32)C1` is reported as 97% (ABL1 F317L non-phosphorylated; binding; competition with immobilised ligand; 1 µM).
For `Cc1noc([C@H]2C[C@@H](c3ccc(C(F)(F)F)cc3)CN(C(=O)N3CCS(=O)(=O)C3)C2)n1`, the remaining binding was 100% (ABL1 E255K phosphorylated; binding; competition with immobilised ligand; 1 µM).
With `O=C(c1ccc(Nc2ncc(Cl)c(-c3cc4ccccc4s3)n2)cc1)N1CCC(N2CCCC2)CC1` the remaining binding was 100% (Tyrosine-protein kinase ABL1, phosphorylated (ABL1, Homo sapiens, UniProt P00519, F317I); binding; competition with immobilised ligand; 1 µM).
The remaining binding of `CN(c1nccc(-c2cnn3ncccc23)n1)C1CC1` is reported as 100% (Tyrosine-protein kinase ABL1 (ABL1, Homo sapiens, UniProt P00519, E255K); binding; 1 µM).
For `O=C(O)[C@@H]1[C@@H](Cn2nnc3ccccc3c2=O)CC[C@H]1C(=O)c1ccc(OCCC2CCOCC2)cc1`, the remaining binding was 84% (ABL1 E255K phosphorylated; binding; competition with immobilised ligand; 1 µM).
For `C[C@@H](c1ccc(-n2cnc3c(N)ncnc32)cc1)N1CCc2nn(C)c(Cc3ccccc3)c2C1=O`, the remaining binding was 70% (ABL1 E255K phosphorylated; binding; competition with immobilised ligand; 0.1 µM).
`O=C(Nc1c[nH]nc1C(=O)NC1CCNCC1)c1cc(F)cc(F)c1` has a remaining binding of 100% (ABL1 Y253F phosphorylated; binding; competition with immobilised ligand; 1 µM).
`CNCc1ccccc1-c1csc([C@H](C)Nc2nc(C)nc3cc(OC)c(OC)cc23)c1` gave a remaining binding of 97% (ABL1 F317L non-phosphorylated; cell-free assay; competition with immobilised ligand; 1 µM).
`O=C(NCCCN1CCOCC1)c1ccc(Nc2ncc(Cl)c(-c3ccc(Cl)s3)n2)cc1` gave a remaining binding of 38% (ABL1 Y253F phosphorylated; binding; competition with immobilised ligand; 1 µM).
`O=C(NCC1CCOCC1)c1n[nH]cc1NC(=O)c1c(F)cccc1F` gave a remaining binding of 88% (Tyrosine-protein kinase ABL1, non-phosphorylated (ABL1, Homo sapiens, UniProt P00519); binding; competition with immobilised ligand; 1 µM).
The remaining binding of `C=CC(=O)N1CCC(C(=O)NCC(=O)N2CCN(c3nc(-c4cnc(N)nc4C(F)F)nc(N4CCOCC4)n3)CC2)CC1` is reported as 71% (ABL1 T315I non-phosphorylated; binding; competition with immobilised ligand; 1 µM).
The remaining binding of `O=C(c1ccc(Nc2nccc(-c3cc4ccccc4s3)n2)cc1)N1CCC(N2CCCC2)CC1` is reported as 14% (Tyrosine-protein kinase ABL1, phosphorylated (ABL1, Homo sapiens, UniProt P00519, T315I); binding; competition with immobilised ligand; 1 µM).
For `CN(C)c1nccc(-c2cnn3ncccc23)n1`, the remaining binding was 96% (ABL1 phosphorylated; binding; 1 µM).
The remaining binding of `C[C@@H]1CN(c2cc(-c3nn(C)c4ccc(OC5(C)CC5)cc34)ncn2)C[C@H](C)O1` is reported as 73% (ABL1 T315I non-phosphorylated; cell-free assay; competition with immobilised ligand; 1 µM).
The remaining binding of `Cc1cnn2ncc(-c3ccnc(N(C)C)n3)c2c1` is reported as 81% (Tyrosine-protein kinase ABL1 (ABL1, Homo sapiens, UniProt P00519, H396P); binding; 1 µM).
`O=C(c1ccc(Nc2ncc(Cl)c(-c3ccc(Cl)s3)n2)cc1)N1CCC(N2CCCC2)CC1` gave a remaining binding of 97% (Tyrosine-protein kinase ABL1, non-phosphorylated (ABL1, Homo sapiens, UniProt P00519, F317I); binding; competition with immobilised ligand; 1 µM).
`N[C@H]1CCN(c2nccc(-c3cnn4ncccc34)n2)C1` has a remaining binding of 100% (Tyrosine-protein kinase ABL1 (ABL1, Homo sapiens, UniProt P00519, M351T); binding; 1 µM).
`COc1ccc2c(O[C@@H]3C[C@H]4C(=O)N[C@]5(C(=O)O)CC5/C=C\CCCCC[C@H](NC(=O)OC5CCCC5)C(=O)N4C3)cc(-c3csc(NC(=O)C(C)C)n3)nc2c1C` (some centres unmarked) gave a remaining binding of 93% (ABL1 phosphorylated; cell-free assay; competition with immobilised ligand; 1 µM).
`COc1ncc2cc3ccccc3nc2c1C#N` gave a remaining binding of 100% (ABL1 E255K phosphorylated; cell-free assay; competition with immobilised ligand; 5 µM).
`COc1cnc(Nc2cccc(S(N)(=O)=O)c2)nc1N1CCN(c2ccccc2)C(=O)C1` has a remaining binding of 83% (ABL1 T315I non-phosphorylated; binding; competition with immobilised ligand; 1 µM).
